Measured values: paper PMC5402717 (Pain, 2017)
Entries after “also recorded” stand apart in the source; their conditions may differ.

Tests used:
PKG-1α [1] = conditions: cited from earlier work
panel of 274 kinases = assay: Kinase panel screening, overall selectivity; assay type: biochemical
[2] = Stability of N46 in plasma in vitro; assay type: in vitro ADME; conditions: rat plasma, 37°C
[3] = Tissue distribution of N46 in vivo; conditions: rat, tail vein injection
Method in brief: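 Test compound injected into the rat tail vein. Tissues homogenized in 0.1N sodium carbonate (2 mL) plus methanol (6 mL), centrifuged, and supernatant analyzed by LC/MS. C18 column, acetonitrile-water gradient 0-100% over 20 min, detection at 220 nm. Results corrected for % recovery using spiked standard curves.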

Sprague-Dawley rats [4] = assay: Capsaicin-induced mechanical hypersensitivity; assay type: in vivo, rat; conditions: 10 nmol N46 into hind paw, no capsaicin
Method in brief: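 Male Sprague-Dawley rats given 10 nmol test compound intraplantar, without capsaicin. von Frey hairs (0.4-15 g) applied for ~6 s each, up-down sequence starting at 2 g. 50% paw withdrawal threshold calculated by the Chaplan method at set times after injection; n = 15 per group; double-blind.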

Sprague-Dawley rats [5] = assay: MIA-induced osteoarthritic knee joint pain; assay type: in vivo, rat; conditions: 5 nmol intra-articular 14 days after MIA
Method in brief: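 Baseline hind-limb weight bearing taken on day 0. Rats then received 3 mg MIA in 50 μL saline into the right knee and saline into the left. At 14 days, 5 nmol test compound or quarter-saline vehicle (50 μL) was given intra-articularly. Incapacitance tester: paw force averaged over 5 s, 3 trials per point, expressed as percent difference between limbs.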

[6] = General observation for abnormalities or deficits; assay type: in vivo, rat; conditions: N46-injected rats
[7] = Heart rate and blood pressure monitoring after N46 injection; assay type: in vivo, rat; conditions: injected 1uM N46, monitored 30 minutes; data not shown
Method in brief: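 Heart rate and systolic and diastolic blood pressure recorded for a 30 min baseline, then 1uM test compound injected and monitoring continued for 30 min.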

purified bovine PKG-1α = target: T1, purified bovine PKG-1α (Bos taurus, UniProt P00516); assay: In vitro protein kinase G assay; assay type: biochemical; conditions: for IC50: IC50 for PKG-1α
T1 sequence (P00516 1-671): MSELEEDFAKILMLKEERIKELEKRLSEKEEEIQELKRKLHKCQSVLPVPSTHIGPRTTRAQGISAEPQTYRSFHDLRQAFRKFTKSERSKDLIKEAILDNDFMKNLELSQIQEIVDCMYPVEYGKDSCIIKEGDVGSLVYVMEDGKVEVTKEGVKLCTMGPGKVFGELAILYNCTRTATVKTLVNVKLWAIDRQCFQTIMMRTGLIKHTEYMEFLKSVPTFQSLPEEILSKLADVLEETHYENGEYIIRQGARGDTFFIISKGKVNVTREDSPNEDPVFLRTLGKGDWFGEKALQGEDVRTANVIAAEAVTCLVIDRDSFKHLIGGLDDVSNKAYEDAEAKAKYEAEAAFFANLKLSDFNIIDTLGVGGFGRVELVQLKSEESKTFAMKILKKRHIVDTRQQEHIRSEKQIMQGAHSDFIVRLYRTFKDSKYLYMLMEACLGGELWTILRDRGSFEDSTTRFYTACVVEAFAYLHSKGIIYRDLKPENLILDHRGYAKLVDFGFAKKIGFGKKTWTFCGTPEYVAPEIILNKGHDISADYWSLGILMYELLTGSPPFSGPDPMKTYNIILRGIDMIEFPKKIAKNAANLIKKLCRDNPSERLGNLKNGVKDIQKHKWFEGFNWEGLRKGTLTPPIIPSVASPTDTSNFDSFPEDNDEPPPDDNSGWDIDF
Method in brief: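 Reaction started with 10 μM [32P]-ATP, run 20 min at 37°C, stopped with 50 mM EDTA. Peptide captured on phosphocellulose filters, counted by β-scintillation. IC50s are single determinations in duplicate.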

[8] = target: recombinant catalytic domain of human PKA (Homo sapiens, UniProt P17612); assay: In vitro cAMP-dependent kinase; assay type: biochemical
Method in brief: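 Recombinant human PKA catalytic domain with kemptide substrate; activity measured as 32P incorporation from [γ-32P]ATP in Tris buffer. Labeled peptide captured on cellulose phosphate filters and counted by β-scintillation. IC50s are single determinations run in duplicate.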

[9] = target: cardiac hERG potassium channel (Homo sapiens, UniProt Q12809); assay: hERG tail current recording; assay type: cell-based
Method in brief: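 hERG tail currents evoked by a voltage protocol applied every 10 s. Test compound applied cumulatively at 0.1, 0.3, 1.0, 3, 10 and 30 μM, 5 min per concentration, with 1 μM cisapride as positive control. Mean percent inhibition from 13 cells gave a 6-point curve, from which IC50 was calculated.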

Sprague-Dawley rats [10] = assay: CFA-induced thermal hyperalgesia; assay type: in vivo, rat
Method in brief: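 Male Sprague-Dawley rats (250-300 g) given 100 μL CFA intraplantar; one day later, test compound was given intrathecally at L4/L5 (15 μL, 1% DMSO/saline, saline flush) or into the tail vein (1 mL, quarter normal saline), vs vehicle. Hargreaves radiant heat test: glass at 30°C, 30 min acclimation, baseline latency ~10 s, 20 s cutoff. Both paws tested the following day, double-blind.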

PKG-1α [11] = assay: PKG-1α activity in sciatic nerve segment after capsaicin injection; assay type: in vivo, rat; conditions: capsaicin 0.1 μM under the perineurium of the sciatic nerve, 30 minutes
Method in brief: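 Capsaicin (0.1 μM) injected under the sciatic nerve perineurium, with an equal vehicle volume into the contralateral nerve. After 30 min, the 1 cm segment containing the injection site was harvested and homogenized. Equal-protein samples were assayed for PKG-1α activity; N = 4.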

Chain of cardiac hERG potassium channel (Q12809 whole entry): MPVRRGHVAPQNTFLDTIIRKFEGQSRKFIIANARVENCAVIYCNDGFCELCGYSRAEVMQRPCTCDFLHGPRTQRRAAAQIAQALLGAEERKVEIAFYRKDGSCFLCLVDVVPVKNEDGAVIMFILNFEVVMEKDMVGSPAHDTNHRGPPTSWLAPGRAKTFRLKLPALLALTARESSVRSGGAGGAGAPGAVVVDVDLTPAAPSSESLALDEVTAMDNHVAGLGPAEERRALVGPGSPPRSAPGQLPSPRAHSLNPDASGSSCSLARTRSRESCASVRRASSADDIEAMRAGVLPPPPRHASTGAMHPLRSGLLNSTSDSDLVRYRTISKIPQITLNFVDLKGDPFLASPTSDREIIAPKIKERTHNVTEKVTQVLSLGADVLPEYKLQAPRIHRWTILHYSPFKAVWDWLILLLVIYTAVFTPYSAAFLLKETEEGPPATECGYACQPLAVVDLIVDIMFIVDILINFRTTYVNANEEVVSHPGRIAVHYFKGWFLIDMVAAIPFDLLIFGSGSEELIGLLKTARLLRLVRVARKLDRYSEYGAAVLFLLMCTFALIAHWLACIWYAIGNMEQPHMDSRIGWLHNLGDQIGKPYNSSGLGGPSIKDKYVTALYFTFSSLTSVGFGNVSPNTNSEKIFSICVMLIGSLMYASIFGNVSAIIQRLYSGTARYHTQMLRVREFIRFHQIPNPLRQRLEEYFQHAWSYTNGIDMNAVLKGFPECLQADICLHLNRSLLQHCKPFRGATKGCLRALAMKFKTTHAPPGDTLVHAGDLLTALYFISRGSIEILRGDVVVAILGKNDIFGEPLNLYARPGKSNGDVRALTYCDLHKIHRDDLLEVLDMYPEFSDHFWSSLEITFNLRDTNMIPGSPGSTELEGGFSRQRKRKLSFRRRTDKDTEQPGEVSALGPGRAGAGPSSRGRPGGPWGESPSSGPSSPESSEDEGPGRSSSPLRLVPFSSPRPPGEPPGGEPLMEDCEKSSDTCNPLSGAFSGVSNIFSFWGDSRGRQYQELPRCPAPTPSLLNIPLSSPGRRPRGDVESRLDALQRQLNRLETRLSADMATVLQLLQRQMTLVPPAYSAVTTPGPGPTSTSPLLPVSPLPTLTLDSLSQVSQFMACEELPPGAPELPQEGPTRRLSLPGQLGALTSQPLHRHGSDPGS

SMILES: COC(=O)[C@@]1(OC)C[C@H]2O[C@]1(C)n1c3ccccc3c3c4c(c5c6ccccc6n2c5c31)C(=O)N(C)C4 [KT5823]
- Ki (PKG-1α [1]): 234 nM

SMILES: CCCOc1ccc(OC)c(F)c1C(=O)c1ccc(C(=O)N[C@@H]2CNC[C@H]2NC(=O)c2ccc3[nH]ncc3c2)cc1 [N46, N-((3R,4R)-4-(4-(2-fluoro-3-methoxy-6-propoxybenzoyl)benzamido)pyrrolidin-3-yl)-1H-indazole-5-carboxamide]
- number of kinases inhibited more than 50% (panel of 274 kinases; 750 nM N46): 12
- off-target hit rate (kinases inhibited by more than 50%) (panel of 274 kinases; 12 out of 274, dose of N46 where PKG-1 was inhibited 100%): 4.4%
- stability in plasma (time stable) [2]: at least 7 hours
- presence in the CNS [3]: not detected in the CNS
- mechanical threshold, N46 alone (Sprague-Dawley rats [4]): had no effect
- duration of relief after a single injection (Sprague-Dawley rats [5]): 7 days
- weight bearing distribution (Sprague-Dawley rats [5]; days 15 and 21, vs vehicle): significant improvement in weight bearing distribution; also recorded: significantly reversed the MIA-induced shift in weight bearing
- sedation [6]: no evidence of sedation
- heart rate and systolic and diastolic blood pressure [7]: no significant effect
- fold difference of IC50, PKA versus PKG-1α (purified bovine PKG-1α): 714 fold
- IC50 (purified bovine PKG-1α): 7.5 nM
- IC50 (purified bovine PKG-1α; 10 μM ATP, 37°C, 20 minutes): 7 nM
- type of inhibition of PKG-1α (kinetic studies) (purified bovine PKG-1α; data not shown): noncompetitive inhibitor
- IC50 [8]: 5000 nM
- IC50 [9]: 4470 nM
- thermal hyperalgesia (PWL), CFA-injected paw (Sprague-Dawley rats [10]; 0.25 nmol intrathecal 1 day after CFA, measured post-CFA day 2, vs vehicle): marked reduction
- thermal hyperalgesia (PWL), CFA-injected paw (Sprague-Dawley rats [10]; 1 nmol into the tail vein 1 day after CFA, 24 hours later, vs vehicle): significantly increased the PWL; also recorded: significantly reduced the heat hyperalgesia
- duration of relief after a single injection (Sprague-Dawley rats [10]; CFA model): at least 24 hours
- thermal threshold, contralateral noninflamed paw (Sprague-Dawley rats [10]; N46 intrathecal): no significant changes

SMILES: Nc1nc2c(nc(Sc3ccc(Cl)cc3)n2[C@@H]2O[C@@H]3CO[P@@](=O)(S)O[C@H]3[C@H]2O)c(=O)[nH]1 [RPG, Rp-8-pCPT-cGMPS, reference compound]
- Ki (PKG-1α [1]): 500 nM
- thermal hyperalgesia (PWL), CFA-injected paw (Sprague-Dawley rats [10]; 250 nmol intrathecal 1 day after CFA, PWL measured the following day, vs vehicle): alleviated significantly; also recorded: significant improvement in mean PWL
- thermal threshold, contralateral noninflamed paw (Sprague-Dawley rats [10]; RPG intrathecal): no significant changes

SMILES: COc1cc(CNC(=O)CCCC/C=C/C(C)C)ccc1O [capsaicin]
- PKG-1α in the nerve segment that was active (PKG-1α [11]): 40 ± 15%
